Shown is part of a subset that was picked to be rich in hits.
ABCG2 inh: ABCG2 efflux pump inhibitors, primary screen, multiplex with ABCB1, IgMXP3 cells, flow cytometry; Broad substrate specificity ATP-binding cassette transporter ABCG2 (Homo sapiens), Q9UNQ0; JC-1 efflux; inhibition, % at 6.6 µM; 0.1% of 190,000 active; AID 1325, 2008;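 active means inhibition above 80%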
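Measure – % inhibition of efflux relative to nicardipine and DMSO · Test system – ABCG2 IgMXP3 and barcoded ABCB1 CCRF-Adr cell mix · Control set – nicardipine as high control, DMSO as low control · Compound – one concentration, 6.6 µM final · Signal – flow cytometry of retained JC-1 fluorescence · Timing – 10 min exposure at 25 °C with rotation, no wash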
L major viab: Leishmania major promastigote growth inhibition, primary screen; Leishmania major promastigotes, resazurin fluorescence viability; inhibition, % at 10 µM; 9% of 200,000 active; AID 1063, 2008;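 further: promastigotes grown with compound for 44 hours at 28 °C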
ABCB1 inh: ABCB1 efflux pump inhibitors, primary screen, cell-based, multiplex, flow cytometry, ABCG2 counter-screen; AID 1326, 2008; CCRF-Adr cells, JC-1 efflux; 0.067% of 190,000 active; ATP-dependent translocase ABCB1 (Homo sapiens), P08183; inhibition, % at 6.6 µM; in the data active means inhibition above about 40%;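 further: higher value means more JC-1 retained so stronger ABCB1 efflux block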
Avidin fluor: green autofluorescence of compounds with avidin beads – biophysical, 488/530 nm, flow cytometry, artefact control, profiling panel; compound fluorescence 488/530 nm; hits give high values; 0.38% of 220,000 active; fluorescence (KMESF) at 10 µM; AID 1775, 2009; in the data active means fluorescence above about 47
PKD1 inh: inhibitors of human PKD1 kinase, biochemical, fluorescence polarization; Serine/threonine-protein kinase D1 (Homo sapiens), Q15139; inhibition, % (no concentration beside the values); 0.056% of 200,000 active; PKD1 kinase fluorescence polarization assay
GSH fluor: compound fluorescence on glutathione beads, profiling panel, artefact control, biophysical, 488/530 nm, flow cytometry | GSH beads flow cytometry, compound fluorescence 488/530 nm; hits give high values | fluorescence (KMESF) at 10 µM | 0.25% of 190,000 active | AID 1776, 2009; in the data active means fluorescence above about 89;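 further: glutathione beads carrying GST-tagged Bcl family fusion proteins plus one bare bead set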
Numbers stand for hits; n = inactive; x = not tested or not shown. Unless noted, no stated cut-off is given here; in the data, active means inhibition above about 50%; inactive means the rest.

SMILES	ABCG2 inh	L major viab	ABCB1 inh	Avidin fluor	PKD1 inh	GSH fluor
CC(C)Oc1cccc(C(=O)Nc2ccc(CN3CCOCC3)cc2)c1	n	79	n	n	n	n
CCOC(=O)C1(CCOc2ccccc2)CCN(Cc2cccc3nonc23)CC1	n	87	n	n	n	n
CCOC(=O)C(=CNc1ccc2c(c1)c1ccccc1n2CC)C(=O)OCC	x	x	x	n	x	x
COC(=O)c1ccc(C2CC(=O)NC3=C2C(=O)CCC3)cc1 (centres undefined)	x	n	x	n	n	n
O=C(Nc1ccc([N+](=O)[O-])cc1)Nc1nc(-c2ccc(Cl)s2)cs1	n	82	n	n	n	n
Cc1ccc(C)c(NC(=O)c2ccc[n+](Cc3ccc([N+](=O)[O-])cc3)c2)c1	n	n	n	n	n	n
CCCCn1c(CN2CCN(C)CC2)nc2ccccc21	n	60.6	n	n	n	n
CNC(=S)N1CCC(NC(=O)c2ccco2)CC1	x	x	x	n	x	x
COc1cc(-c2nc3cccc(C)n3c2NCC2CCCO2)ccc1O (centres undefined)	n	n	n	n	n	n
Nc1c(S(=O)(=O)c2cc(Cl)ccc2Cl)c2nc3ccccc3nc2n1CCN1CCOCC1	n	80	n	n	n	n
O=C(NC1CCCC1)C1C2C=CC(C2)C1C(=O)N1CCOCC1 (centres undefined)	n	n	n	n	n	272
CCc1ccc(N=c2c([N+](=O)[O-])nn(-c3ccc4c(c3)OCCO4)n2O)cc1	n	n	n	n	n	n
Cc1ccc(-c2nnc(SCC(=O)N/N=C/c3ccc(C)s3)n2-c2ccc(C)cc2)cc1	n	n	n	n	n	n
Cc1nc2c(-c3ccccc3)c(C)[nH]n2c(=O)c1Cc1ccccc1	n	n	n	n	n	n
COc1cc2nc(SCc3c(C)noc3C)n(CCC3=CCCCC3)c(=O)c2cc1OC	n	61.5	n	n	n	n
CC12COC3(C(=O)Nc4ccc(F)cc4)CC1CCC32C (centres undefined)	n	n	n	n	n	n
CCCCN1C(=O)C2(NNc3ccccc3O2)c2ccccc21 (centres undefined)	n	96	n	n	n	n
CN(C)c1ccc(Cl)cc1N	n	n	n	n	n	n
Cc1ncc([N+](=O)[O-])n1Cc1ccccc1	n	73	n	n	n	n
O=c1oc2ccccc2c(O)c1C=Nc1cccnc1	n	n	n	n	n	n
CCCCOC(=O)C(C#N)c1nc2ccccc2nc1N1CCN(Cc2ccc3c(c2)OCO3)CC1 (centres undefined)	n	69	n	n	n	n
Nc1nc(NCc2ccccc2)nc(NCc2ccccc2)c1[N+](=O)[O-]	n	n	n	n	n	n
COc1ccc2nc(NC(=O)Cc3cccs3)sc2c1	n	59	n	n	n	n
O=C(O)c1cc(-c2cccnc2)nn1-c1ccccn1	n	n	n	n	n	260
O=C(Nc1cc(C(F)(F)F)ccc1Cl)C(NCc1ccccc1)c1ccccc1 (centres undefined)	n	92.4	n	n	n	n
SMILES	ABCG2 inh	L major viab	ABCB1 inh	Avidin fluor	PKD1 inh	GSH fluor
COc1ccc(S(=O)(=O)N2CCC(C)CC2)cc1Br	n	n	n	n	n	n
CCOc1ccc2ncc(C(=O)c3ccc(OC)cc3)c(N3CCN(CC)CC3)c2c1	n	n	n	50	n	129
O=C(Oc1ccc(Cl)c2cccnc12)N1CCOCC1	n	n	n	n	n	n
Cc1cc(C)c2c(N)c(C(=O)c3ccc(Cl)c(Cl)c3)sc2n1	n	100	n	n	n	n
COc1ccccc1Nc1nc(-c2sc(NC(=O)C(C)(C)C)nc2C)cs1	n	99.7	n	n	n	n
CC1CCN(C(=O)C2CCN(C(=O)c3cc4sccc4n3Cc3ccc(F)cc3)CC2)CC1	n	67	n	n	n	n
O=[N+]([O-])c1cc(S(=O)(=O)Nc2ccccc2)ccc1N1CCN(c2ccccc2)CC1	n	88	n	n	n	n
Cn1nc(C(F)(F)F)c2cc(NC(=O)OCc3ccc(F)cc3)sc21	n	n	n	n	n	n
CCC(CC)C(=O)N1c2ccc(F)cc2CCC1C (centres undefined)	n	n	n	n	n	n
CCN1C(=O)C(CC(=O)Nc2ccc(OC)cc2)N(CCCN2CCN(c3ccc(F)cc3)CC2)C1=S (centres undefined)	n	73	n	x	n	n
Cc1ccc(-c2csc3ncnc(Oc4cccc5ccc(C)nc45)c23)cc1	n	n	n	n	n	n
CN=C1c2cc3cc(OC)ccc3n2CCN1Cc1ccccc1	n	n	n	n	n	n
CCN1CCN(c2cc(-c3ccccc3)nc3cc(-c4cccc(F)c4)nn23)CC1	n	68.2	n	n	n	n
CCCN1C(=O)C(Cc2nc3ccccc3c(=O)n2-c2ccccc2)c2ccccc21 (centres undefined)	n	89.2	n	n	n	n
CCN(CC)S(=O)(=O)c1cc([N+](=O)[O-])ccc1NNC(=O)Nc1ccccc1OC	n	80	n	n	n	n
Cc1cc(O)c(/C=N/Nc2ccc(F)cc2)c(=O)o1	n	70	n	n	n	n
COc1ccc(CN2CCOCC2)cc1	n	n	n	n	n	n
COc1ccc(NC(=O)Nc2cccc(Cl)c2Cl)c(OC)n1	x	x	x	n	x	x
COc1ccc(S(=O)(=O)N2CCN(Cc3ccccc3)CC2)cc1	n	n	n	n	n	n
O=C(C1CCCN(S(=O)(=O)c2cccc3nonc23)C1)N1CCN(c2cccc(Cl)c2)CC1 (centres undefined)	n	93	n	n	n	n
Cc1ccccc1SC1CCN(Cc2nc(C3CC3)no2)CC1	n	n	n	n	n	n
CC(C)(C)c1ccc(NC(=O)Nc2ccc(OCC(=O)N3CCOCC3)cc2)cc1	n	n	n	n	n	n
COc1ccc(CCNC(=O)N2c3ccccc3Sc3ccccc32)cc1	x	68.2	x	x	n	x
O=C(c1sc2ccccc2c1Cl)N(Cc1ccccc1)C1CCS(=O)(=O)C1 (centres undefined)	n	n	n	n	n	n
Cc1ccc(OC(=O)C23CC4CC(CC(C4)C2)C3)c(C)n1	n	n	n	111	n	n
Cc1ccc(NC(=O)CSc2nc3ccccc3c(=O)n2CCCN2CCCCC2)cc1C	n	100	n	n	n	n
CCOc1ccc(-n2c(SCC(N)=O)nc3sc4c(c3c2=O)CCN(C)C4)cc1	x	x	x	n	x	x

Source: PubChem (several laboratories)
